Laboratory results: paper PMC4980721 (Cellular and molecular gastroenterology and hepatology, 2016)
Where “and” joins values, the source holds several entries; their conditions need not be identical. Equal values may be shown once.

Columns and labels:
SW620 cells [1] = experiment: Apparent association time constant by flow cytometry; format: binding, human; details: from k = 0.83 min^−1
[2] = tested on: human proximal colon FFPE specimens; experiment: Immunofluorescence of proximal human colon specimens with claudin-1 peptide; details: human proximal colon FFPE sections, 5 µM peptide 10 min at RT
How it was run: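 FFPE sections (5 µm) deparaffinized. Antigen retrieval: boiling 10 mM sodium citrate, 0.05% Tween, pH 6.0, then sub-boiling 15 min. Protein serum block 15 min RT. 5 µM Cy5.5-labeled peptide 10 min RT, then anti-claudin-1 (1:200) overnight and AF488 secondary (1:500) 1 h RT, DAPI mount. Equal exposure; mean intensity from three 20×20 µm² boxes within epithelium per image, avoiding saturation.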

SW480 cells = experiment: Cell binding assay, confocal microscopy; format: cell-based, human
How it was run: (§1)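 Cells grown in DMEM + 10% FBS + 1% penicillin/streptomycin at 37°C, 5% CO2, then seeded at ~0.5×10^6 cells/mL on coverslips. Next day, 10 µM Cy5.5-labeled test peptide or Cy5.5-labeled control peptide added for 1 h at 4°C. Fixed in 4% PFA 10 min RT, DAPI counterstain, confocal imaging. Intensities from 10 random cells in 3 independent images; one-way ANOVA.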

claudin-1 (CLDN1) = experiment: siRNA knockdown of claudin-1 expression, peptide and antibody staining; format: cell-based, human; details: control and CLDN1 siRNA, confocal
How it was run: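 SW620 cells seeded at 0.2×10^6 cells/mL, transfected with DharmaFECT1 plus 25 nM CLDN1 SMARTpool or control siRNA for 72 h, then passaged onto coverslips. Knockdown checked by western blot. Staining: 5 µM Cy5.5-labeled peptide or control peptide 30 min at 4°C, then 4% PFA fixation; or methanol fixation, anti-CLDN1 5 µg/mL 1 h RT, AF488 secondary. Two-way ANOVA on average intensity (10 cells/slide, 2 slides/condition).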

HCT116 cells = experiment: Cell binding assay, confocal microscopy; format: cell-based, human
SW620 cells [3] = experiment: Cell binding assay, confocal microscopy; format: cell-based, human
How it was run: as §1

Substance: RTSPSSR [RTS*-Cy5.5]
- time constant / time scale for binding corresponding to k (SW620 cells [1]): < 1.2 min and ~ 1.2 min
- mean (±std) fluorescence intensity, SSA ([2]; n = 11 SSA): 20.1±13.3
- mean (±std) fluorescence intensity, normal ([2]; n = 28 normal): 9.1±6.0

Substance: SPTSSRR [SPT*-Cy5.5]
- binding to cell surface on confocal microscopy (SW480 cells): minimal binding
- binding / signal in SW620 cells transfected with siCL or siCLDN1 (claudin-1 (CLDN1)): minimal binding
- binding to cell surface on confocal microscopy (HCT116 cells): minimal binding
- binding to cell surface on confocal microscopy (SW620 cells [3]): minimal binding
